Consider ten compounds from ChEMBL document CHEMBL3580655, “Identification of a Potent Inhibitor of CREB-Mediated Gene Transcription with Efficacious in Vivo Anticancer Activity” (J Med Chem, 2015).

Active and inactive are the calls of the source. No cut-off for these calls is given here.

A short description of assay [1]: Inhibition of CREB-mediated gene transcription in human HEK293T cells transfected with pCRE-RLuc by renilla luciferase reporter assay. In kind it is cell-based. As to conditions: HEK-293T. (A reporter such as luciferase makes a cellular process visible.)
A further assay relates to MCF7. Kind of assay: Antiproliferative activity against human MCF7 cells assessed as inhibition of cell growth after 72 hrs by MTT assay. It is filed as functional. The note with it: MCF7, 72 h. A digest of the protocol: (§1)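 Cells seeded, allowed to attach overnight, then exposed to a range of concentrations for 72 h. MTT 0.5 mg/mL in complete medium, 3 h at 37 °C, formazan dissolved in DMSO, absorbance 570 nm. Percent growth = 100×(treated−time-zero)/(medium control−time-zero). GI50 from nonlinear regression of the growth–concentration curve. Mean ± SD of at least two independent experiments in duplicate; highest concentration 100 μM.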
For orientation: Formazan colour is commonly taken as a measure of viable cells.

The test system of a further assay is A549. The assay can be described thus: Antiproliferative activity against human A549 cells assessed as inhibition of cell growth after 72 hrs by MTT assay. In kind it is functional. The note with it: A549, 72 h. A digest of the protocol:
as §1

In the next assay the test system is MDA-MB-468. Kind of assay: Antiproliferative activity against human MDA-MB-468 cells assessed as inhibition of cell growth after 72 hrs by MTT assay. It is filed as functional. The note with it: MDA-MB-468, 72 h. A digest of the protocol: as §1
The test system of a further assay is MDA-MB-231. Kind of assay: Antiproliferative activity against human MDA-MB-231 cells assessed as inhibition of cell growth after 72 hrs by MTT assay. It is filed as functional. The note with it: MDA-MB-231, 72 h. A digest of the protocol:
as §1

The next assay deals with HEK-293T. The assay can be described thus: Inhibition of CREB-mediated gene transcription in human HEK293T cells assessed as inhibition of forskolin-stimulated Nurr1/NR4A2 transcription at 1000 nM after 1 hr by qRT-PCT analysis. It is filed as cell-based. A digest of the protocol: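 HEK 293T cells exposed to a range of compound concentrations for 1 h, then DMSO or forskolin (10 μM) for 45 min. Nurr1/NR4A2 transcript level measured by qRT-PCR as relative mRNA.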

For assay [2], the target named is Cellular tumor antigen p53 (Homo sapiens) (UniProt P04637). Kind of assay: Inhibition of P53 (unknown origin) transfected in human HEK293T cells assessed as inhibition of forskolin-stimulated gene transcription at > 1 uM after 30 mins by CRE-RLuc complementation assay. In kind it is cell-based. The note with it: HEK-293T. The procedure, abridged: (§2)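 HEK 293T cells transfected with the relevant plasmid combinations (VP16-CREB: VP16 activation domain fused to full-length CREB; or p53), then exposed to a range of concentrations before Renilla luciferase measurement. Activity normalized to protein concentration, expressed as RLU/μg protein.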
Sequence of Cellular tumor antigen p53 (Homo sapiens) (P04637 whole entry, looked up, the tested form may be a part): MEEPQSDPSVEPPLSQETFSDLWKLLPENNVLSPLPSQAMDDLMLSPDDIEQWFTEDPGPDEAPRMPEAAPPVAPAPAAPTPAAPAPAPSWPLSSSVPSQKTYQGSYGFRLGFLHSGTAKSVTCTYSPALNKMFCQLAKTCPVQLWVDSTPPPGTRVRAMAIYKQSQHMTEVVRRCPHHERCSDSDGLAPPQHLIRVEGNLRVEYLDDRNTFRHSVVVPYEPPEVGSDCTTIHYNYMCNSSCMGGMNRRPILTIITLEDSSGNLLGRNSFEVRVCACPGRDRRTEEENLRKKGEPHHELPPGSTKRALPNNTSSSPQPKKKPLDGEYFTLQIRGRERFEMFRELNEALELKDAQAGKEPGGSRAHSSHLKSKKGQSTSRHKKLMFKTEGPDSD

Assay [3] has the same target. The assay can be described thus: Inhibition of P53 (unknown origin) transfected in human HEK293T cells assessed as inhibition of forskolin-stimulated gene transcription after 30 mins by CRE-RLuc complementation assay. In kind it is cell-based. The note with it: HEK-293T. The procedure, abridged: as §2

In general, IC50 refers to the concentration at which inhibition is half-maximal. A high value points to lower potency. Broadly, the GI50 is the concentration that inhibits growth by half. `NCCOc1cc2ccccc2cc1C(=O)NCCCOc1cc2ccccc2cc1C(=O)Nc1ccc(Cl)cc1O` gave an IC50 in assay [1] of 5230 nM. Moreover, the 50% growth inhibitory concentration (GI50) in the assay on MCF7 came out at 1890 nM; in the assay with A549, 2170 nM; with MDA-MB-468 it was 1850 nM; with MDA-MB-231, 2710 nM.
For `CNCCCOc1cc2ccccc2cc1C(=O)NCCCOc1cc2ccccc2cc1C(=O)Nc1ccc(Cl)cc1O` the same measures were 18500 nM, 1650 nM, 260 nM, 200 nM and 260 nM.
The compound `O=C(NCCCOc1cc2ccccc2cc1C(=O)Nc1ccc(Cl)cc1O)c1cc2ccccc2cc1OCCCN1CCOCC1` gave an IC50 in assay [1] greater than 50000 nM. In addition, the concentration for 50% growth inhibition (GI50) in the assay on MCF7 is greater than 100000 nM; with A549, greater than 100000 nM; in the assay on MDA-MB-468, 13700 nM; with MDA-MB-231 it was greater than 100000 nM.
Consider `NCCOc1cc2ccccc2cc1C(=O)NCCOc1cc2ccccc2cc1C(=O)Nc1ccc(Cl)cc1O`, for which, in assay [1], the IC50 came out at 300 nM. Further, the concentration for 50% growth inhibition (GI50) is 810 nM in the assay on MCF7, 1160 nM in the assay on A549, 250 nM with MDA-MB-468 and 1210 nM in the assay with MDA-MB-231.
Turning to `NCCCOc1cc2ccccc2cc1C(=O)NCCCOc1cc2ccccc2cc1C(=O)Nc1ccc(Cl)cc1O`, the inhibition entry in the assay on HEK-293T was “Active”. Also, the GI50 was 140 nM in the assay with MCF7, 290 nM in the assay with A549, 220 nM in the assay on MDA-MB-468 and 370 nM in the assay with MDA-MB-231.
For the compound `O=C(NCCCOc1cc2ccccc2cc1C(=O)Nc1ccc(Cl)cc1O)c1cc2ccccc2cc1OCCCO`, the half-maximal inhibitory concentration (IC50) in assay [1] came to 7300 nM. Further, the GI50 in the assay with MCF7 is 29000 nM; in the assay on A549, 39200 nM; in the assay with MDA-MB-468, 10200 nM; in the assay on MDA-MB-231, 82700 nM.
As to `NCCCOc1cc2ccccc2cc1C(=O)NCCOc1cc2ccccc2cc1C(=O)Nc1ccc(Cl)cc1O`, the inhibition entry in assay [2] is “Active”. In assay [3], the inhibition entry is “inactive”.
The compound `NCCCOc1ccccc1C(=O)NCCCOc1cc2ccccc2cc1C(=O)Nc1ccc(Cl)cc1O` showed an IC50 in assay [1] of 5300 nM. Further, the 50% growth inhibitory concentration (GI50) in the assay with MCF7 worked out at 2660 nM; in the assay with A549, 2320 nM; in the assay with MDA-MB-468 it was 2320 nM; in the assay with MDA-MB-231, 5820 nM.
For the compound `NCCCOc1cc2ccccc2cc1C(=O)NCCCOc1cc2ccccc2cc1C(=O)Nc1ccc(Cl)cc1`, 4690 nM corresponded to half-maximal inhibition in assay [1] (IC50). For the same compound, the 50% growth inhibitory concentration (GI50) with MCF7 came to 1720 nM; with A549, 950 nM; with MDA-MB-468, 1620 nM; in the assay on MDA-MB-231 it was 1000 nM.
For `NCCCOc1cc2ccccc2cc1C(=O)NCCCOc1ccccc1C(=O)Nc1ccc(Cl)cc1O` the same measures were 10000 nM, 2300 nM, 2440 nM, 1820 nM and 4610 nM.
